The source of these data is ChEMBL document CHEMBL3808298, “The combination of quinazoline and chalcone moieties leads to novel potent heterodimeric modulators of breast cancer resistance protein (BCRP/ABCG2)” (Eur J Med Chem, 2016).

The target in series [1] is T1, Broad substrate specificity ATP-binding cassette transporter ABCG2 (Homo sapiens, UniProt Q9UNQ0).
T1 sequence (Q9UNQ0 whole entry): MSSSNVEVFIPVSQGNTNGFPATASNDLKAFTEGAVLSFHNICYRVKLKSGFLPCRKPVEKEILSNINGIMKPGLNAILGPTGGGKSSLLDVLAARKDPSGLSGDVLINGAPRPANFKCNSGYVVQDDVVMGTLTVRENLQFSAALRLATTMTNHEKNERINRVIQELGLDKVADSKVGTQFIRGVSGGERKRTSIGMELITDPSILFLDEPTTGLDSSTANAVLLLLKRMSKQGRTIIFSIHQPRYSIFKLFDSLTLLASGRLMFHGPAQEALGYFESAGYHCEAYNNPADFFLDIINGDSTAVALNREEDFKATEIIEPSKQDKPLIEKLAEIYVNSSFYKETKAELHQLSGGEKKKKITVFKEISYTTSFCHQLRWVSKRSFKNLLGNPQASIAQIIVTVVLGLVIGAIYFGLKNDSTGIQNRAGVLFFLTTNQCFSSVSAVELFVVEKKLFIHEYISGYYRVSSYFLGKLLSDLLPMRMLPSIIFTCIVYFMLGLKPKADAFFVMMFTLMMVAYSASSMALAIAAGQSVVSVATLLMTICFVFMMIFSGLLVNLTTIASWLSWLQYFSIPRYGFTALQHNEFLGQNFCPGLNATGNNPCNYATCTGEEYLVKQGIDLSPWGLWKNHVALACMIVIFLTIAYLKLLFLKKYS
The experiment in a line: Inhibition of ABCG2 (unknown origin).

For series [2], the target named is T1, Broad substrate specificity ATP-binding cassette transporter ABCG2. The experiment in a line: Inhibition of human C-terminal GFP-tagged ABCG2 expressed in MDCK2 cells using pheophorbide A as substrate preincubated for 20 mins followed by substrate addition measured after 120 mins by flow cytometry. Type of series: cell-based, MDCK-II. Put shortly: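 MDCK II BCRP cells, about 45,000/well in KHB, preincubated with compound for 20 min at 37 °C, 5% CO2. Pheophorbide A added (5 µM solution), then 120 min to steady state. Flow cytometry: excitation 488 nm, emission >670 nm (FL3); GFP in FL1. IC50 from 4-parameter logistic fit; duplicates.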

Series [3] concerns the target T2, ATP-dependent translocase ABCB1 (Homo sapiens, UniProt P08183). The experiment in a line: Inhibition of ABCB1 in human A2780/ADR cells incubated for 30 mins measured up to 3600 secs with time intervals of 60 secs by calcein accumulation assay. Type of series: cell-based.
For another series, the target named is ABCB1 (P-glycoprotein) (Homo sapiens, UniProt P08183). Briefly: Inhibition of ABCB1 in human A2780/ADR cells at 10 uM incubated for 30 mins measured up to 3600 secs with time intervals of 60 secs by calcein accumulation assay relative to cyclosporine A. The following applies: probe calcein, read-out: Imax. It counts as cell-based. In outline: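 A2780adr cells, about 30,000/well, preincubated with compound for 30 min. Calcein AM then added (1.25 µM solution); fluorescence (ex 485/em 520 nm) read every 60 s to 3600 s at 37 °C. […] IC50 by four-parameter logistic fit, variable slope.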

Series [4] has as its system MCF7. Briefly: Drug uptake in human MCF7 cells at 10 uM after 2 hrs by confocal laser scanning microscopic analysis. It counts as ADME, cell-based. The note with it: mcf7, 2 h. Put shortly:
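Parental MCF-7 cells, 1 x 10^5 seeded in dishes for 48 h to 50-60% confluence, then exposed to 10 µM compound for 2 h. Supernatant replaced with KHB; confocal imaging at 37 °C, excitation 405 nm, emission 425-475 nm.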

The target in series [5] is T1, Broad substrate specificity ATP-binding cassette transporter ABCG2. The experiment in a line: Inhibition of ABCG2 in human MCF7/MX cells assessed as intracellular pheophorbide A accumulation at 10 uM after 2 hrs by confocal laser scanning microscopic analysis. Type of series: cell-based. Put shortly:
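MCF-7 MX cells (ABCG2-overexpressing; 0.1 µM mitoxantrone every 10 passages) incubated with pheophorbide A together with compound for 2 h. Imaged by confocal laser scanning microscopy at 37 °C after replacing the medium with KHB.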

The test system of series [6] is MCF7. Briefly: Drug uptake in human MCF7 cells up to 60 mins by fluorescence spectroscopic analysis. The following applies: mcf7, 1 h. Type of series: ADME, cell-based. Put shortly: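 Parental MCF-7 cells, 1 x 10^6 per 4.5 ml KHB, incubated with compound for varying times […]. After a KHB wash, intracellular fluorescence was read in a fluorescence spectrometer.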

For another series, the system named is MDCK-II. The experiment in a line: Potentiation of SN-38-induced cytotoxicity in MDCK2 cells assessed as decrease in cell viability at 0.01 to 0.1 uM after 72 hrs by MTT assay. It counts as functional, cell-based. The following applies: Canis lupus familiaris. Put shortly: (§1)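 SN-38 dose-response curves in MDCK II BCRP cells (canine kidney line stably transfected with human ABCG2 C-terminally fused to GFP) and parental MDCK II wild-type cells. Modulator was present at a final 0.01 or 0.1 µM. Cells were seeded at 3 x 10³ per well, attached 6 h, then exposed 72 h. MTT was read at 570 nm minus 690 nm. Data were normalized and fitted with variable-slope sigmoidal regression.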

Series [7] concerns the target T1, Broad substrate specificity ATP-binding cassette transporter ABCG2. Briefly: Non-competitive inhibition of human C-terminal GFP-tagged ABCG2 expressed in MDCK2 cells using pheophorbide A as substrate preincubated for 20 mins followed by substrate addition measured after 120 mins by Lineweaver-Burk plot analysis. Type of series: cell-based. The following applies: mdck-ii, 2 h. Put shortly: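 Pheophorbide A accumulation in MDCK II BCRP cells with substrate at 0.2, 0.4, 0.5, 1.0, 1.5 and 2.0 μM. Inhibitor at 0, 0.031, 0.1, 0.18, 0.31 and 0.56 μM. Transport velocities analyzed by Lineweaver-Burk linearization; inhibition type assigned from changes in KM and Vmax.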

Series [8] shares this target. Briefly: Induction of vanadate-sensitive ATPase activity of recombinant human ABCG2 expressed in baculovirus infected Sf9 cell membrane assessed as increase in inorganic phosphate production up to 1 uM after 20 mins by colorimetry. The note with it: sf9, 20 min. Put shortly: (§2)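 Sf9 membranes from cells infected with baculovirus carrying human wild-type ABCG2, cholesterol-loaded; protein by BCA. Buffer: 40 mM MOPS-Tris pH 7.0, 50 mM KCl, 2 mM DTT, 500 µM EGTA-Tris, 5 mM azide, 1 mM ouabain, 10 µg protein. Reaction started with 3.3 mM MgATP, 20 min at 37 °C. Basal activity with 1 mM orthovanadate; 1 µM quercetin and 1 µM Ko143 as references. Pi by molybdate/ascorbate at 880 nm against K2HPO4 standard; triplicates.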

The target is the same in series [9]. Briefly: Inhibition of vanadate-sensitive ATPase activity of recombinant human ABCG2 expressed in baculovirus infected Sf9 cell membrane assessed as decrease in inorganic phosphate production at >1 uM after 20 mins by colorimetry. The following applies: sf9, 20 min. Put shortly:
as §2

The target in series [10] is Multidrug resistance-associated protein 1 (Homo sapiens, UniProt P33527). Briefly: Inhibition of ABCC1 in human H69AR cells at 10 uM incubated for 30 mins measured up to 3600 secs with time intervals of 60 secs by calcein accumulation assay. It counts as cell-based. In outline:
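Calcein AM assay in ABCC1-overexpressing H69AR cells, about 30,000/well, 30 min preincubation with compound at 10 μM. Calcein AM (1.25 µM solution) added; fluorescence at ex 485/em 520 nm every 60 s up to 3600 s at 37 °C.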

A short description of series [11]: Cytotoxicity against MDCK2 cells assessed as reduction in cell viability after 72 hrs by MTT assay. Type of series: cell-based, Canis lupus familiaris, MDCK-II. The note with it: dog. In outline: (§3)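 Seeding 3 x 10³ cells/well, 6 h attachment at 37 °C, 5% CO2, then compound for 72 h. Controls: 10% DMSO (positive), medium (negative). MTT 5 mg/ml stock for 1 h; formazan in DMSO; A570, background 690 nm. Normalized to control; GI50 from variable-slope sigmoidal fit.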

The nature of series [12]: Cytotoxicity against MDCK2 cells expressing human C-terminal GFP-tagged ABCG2 assessed as reduction in cell viability after 72 hrs by MTT assay. It counts as ADME, cell-based, Canis lupus familiaris, MDCK-II. The note with it: dog. In outline: as §3
The test system of a further series is ABCG2. The experiment in a line: Therapeutic ratio of GI50 for MDCK2 cells expressing human C-terminal GFP-tagged ABCG2 to IC50 for human C-terminal GFP-tagged ABCG2 expressed in MDCK2 cells. Type of series: ADME, cell-based. The following applies: dog, read-out: TI. Put shortly:
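Ratio of GI50 from a 72 h MTT assay in MDCK II BCRP cells to IC50 from the pheophorbide A assay in the same cells.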

Series [13] concerns the target T1, Broad substrate specificity ATP-binding cassette transporter ABCG2. Briefly: Inhibition of human C-terminal GFP-tagged ABCG2 expressed in MDCK2 cells assessed as SN-38-induced cytotoxicity by measuring cell viability at 0.01 to 0.1 uM after 72 hrs by MTT assay. Type of series: cell-based. The following applies: mdck-ii. Put shortly:
as §1

Series [14] has as its target T2, ATP-dependent translocase ABCB1. Briefly: Inhibition of ABCB1 mediated efflux in human MCF7/DX1 cells assessed as intracellular rhodamine-123 accumulation after 30 to 40 mins by flow cytometry. It counts as cell-based.

Active and inactive are the calls of the source. The calls are words filed in the database; no cut-off is given here.

T2 sequence (P08183 whole entry): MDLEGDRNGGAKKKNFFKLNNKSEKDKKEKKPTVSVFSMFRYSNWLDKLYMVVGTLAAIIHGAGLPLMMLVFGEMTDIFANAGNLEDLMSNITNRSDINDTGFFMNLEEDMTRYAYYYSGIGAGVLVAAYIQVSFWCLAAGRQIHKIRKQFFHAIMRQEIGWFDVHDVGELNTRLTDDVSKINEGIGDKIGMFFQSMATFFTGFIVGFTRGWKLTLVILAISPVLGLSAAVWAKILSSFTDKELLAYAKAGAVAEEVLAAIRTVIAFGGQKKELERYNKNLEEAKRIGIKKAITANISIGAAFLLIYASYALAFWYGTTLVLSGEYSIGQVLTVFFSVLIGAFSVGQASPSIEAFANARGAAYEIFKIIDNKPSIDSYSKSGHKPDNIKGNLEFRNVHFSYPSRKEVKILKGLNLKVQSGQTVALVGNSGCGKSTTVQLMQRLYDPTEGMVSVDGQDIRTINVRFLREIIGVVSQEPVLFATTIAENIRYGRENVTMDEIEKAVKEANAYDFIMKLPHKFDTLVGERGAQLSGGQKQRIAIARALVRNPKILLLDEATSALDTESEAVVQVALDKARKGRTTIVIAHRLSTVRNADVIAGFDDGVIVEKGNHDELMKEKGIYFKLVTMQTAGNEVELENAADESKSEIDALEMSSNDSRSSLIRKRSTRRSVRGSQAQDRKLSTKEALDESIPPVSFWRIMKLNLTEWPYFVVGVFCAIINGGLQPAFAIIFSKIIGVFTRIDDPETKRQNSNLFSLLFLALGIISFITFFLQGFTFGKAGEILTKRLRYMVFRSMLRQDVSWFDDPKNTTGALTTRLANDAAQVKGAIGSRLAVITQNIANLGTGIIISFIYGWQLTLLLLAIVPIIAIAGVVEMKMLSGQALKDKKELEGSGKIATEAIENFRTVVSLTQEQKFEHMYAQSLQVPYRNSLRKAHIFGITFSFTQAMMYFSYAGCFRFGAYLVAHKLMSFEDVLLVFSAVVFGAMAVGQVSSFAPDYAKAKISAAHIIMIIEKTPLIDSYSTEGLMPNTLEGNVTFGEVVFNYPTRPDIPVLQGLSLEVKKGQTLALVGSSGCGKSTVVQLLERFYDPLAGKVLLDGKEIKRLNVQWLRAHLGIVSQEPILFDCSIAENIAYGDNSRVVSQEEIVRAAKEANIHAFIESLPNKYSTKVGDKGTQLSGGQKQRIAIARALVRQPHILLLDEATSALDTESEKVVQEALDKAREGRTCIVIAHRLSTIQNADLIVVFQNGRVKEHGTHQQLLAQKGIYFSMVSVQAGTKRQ
Sequence of ABCB1 (P-glycoprotein) (P08183 whole entry): as above
Sequence of Multidrug resistance-associated protein 1 (P33527 whole entry): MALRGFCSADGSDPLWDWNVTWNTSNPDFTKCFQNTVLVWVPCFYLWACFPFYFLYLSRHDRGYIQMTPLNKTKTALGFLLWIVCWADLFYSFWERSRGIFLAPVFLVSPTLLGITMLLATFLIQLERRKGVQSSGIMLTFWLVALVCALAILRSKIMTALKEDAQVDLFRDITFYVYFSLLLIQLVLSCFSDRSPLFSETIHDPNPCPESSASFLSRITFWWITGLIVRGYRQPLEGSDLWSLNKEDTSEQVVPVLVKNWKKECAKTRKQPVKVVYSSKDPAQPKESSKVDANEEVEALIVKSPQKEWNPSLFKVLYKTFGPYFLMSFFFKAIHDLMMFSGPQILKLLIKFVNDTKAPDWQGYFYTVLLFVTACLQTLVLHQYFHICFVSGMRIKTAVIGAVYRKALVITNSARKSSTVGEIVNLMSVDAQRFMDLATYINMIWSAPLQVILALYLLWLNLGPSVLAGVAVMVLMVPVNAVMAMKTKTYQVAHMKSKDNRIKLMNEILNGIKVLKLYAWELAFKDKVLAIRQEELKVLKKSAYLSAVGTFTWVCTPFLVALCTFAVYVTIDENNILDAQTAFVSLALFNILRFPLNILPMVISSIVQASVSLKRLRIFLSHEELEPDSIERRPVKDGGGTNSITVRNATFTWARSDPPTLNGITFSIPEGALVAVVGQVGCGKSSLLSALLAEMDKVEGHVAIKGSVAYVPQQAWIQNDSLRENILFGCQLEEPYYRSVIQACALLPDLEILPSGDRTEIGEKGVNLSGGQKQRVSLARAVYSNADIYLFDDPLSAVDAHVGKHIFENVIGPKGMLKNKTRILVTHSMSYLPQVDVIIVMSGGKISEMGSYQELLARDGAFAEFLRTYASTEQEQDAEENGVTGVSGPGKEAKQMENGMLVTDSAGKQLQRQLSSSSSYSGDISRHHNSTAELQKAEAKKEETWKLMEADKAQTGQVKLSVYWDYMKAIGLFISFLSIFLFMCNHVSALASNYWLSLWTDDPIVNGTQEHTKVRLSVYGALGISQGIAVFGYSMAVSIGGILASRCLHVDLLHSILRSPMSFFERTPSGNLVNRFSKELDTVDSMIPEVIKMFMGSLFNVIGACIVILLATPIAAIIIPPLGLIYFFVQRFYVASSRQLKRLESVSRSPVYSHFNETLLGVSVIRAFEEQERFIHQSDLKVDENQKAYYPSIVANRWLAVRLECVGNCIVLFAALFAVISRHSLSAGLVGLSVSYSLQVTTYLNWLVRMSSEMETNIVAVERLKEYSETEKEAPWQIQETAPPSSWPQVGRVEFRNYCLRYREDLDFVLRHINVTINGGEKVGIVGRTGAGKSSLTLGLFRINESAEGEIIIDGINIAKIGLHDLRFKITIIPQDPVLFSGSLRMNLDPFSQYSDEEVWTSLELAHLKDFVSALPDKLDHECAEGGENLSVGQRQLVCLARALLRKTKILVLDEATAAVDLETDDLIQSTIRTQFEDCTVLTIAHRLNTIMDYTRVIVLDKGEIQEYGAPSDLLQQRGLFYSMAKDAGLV

Molecule `COc1ccc(/C=C/C(=O)c2ccc(OC)c(OC)c2)cc1OC` gave an IC50 in [1] of 5.12 µM.

For the molecule `COc1ccc(/C=C/C(=O)c2ccc(Nc3ncnc4ccccc34)cc2)cc1OC`, the results for the IC50 in [2] and in series [3] were 0.84 µM and 2.34 µM, respectively. Further, the inhibition at 30 min, 10 µM on ABCB1 (P-glycoprotein) was 61%. Further, the Drug uptake entry in the series with MCF7 [4] and in the series with MCF7 [6] was “Active” each time. Further, in series [5], the “inhibition (INH)” value is recorded as “Active”.

On to `COc1ccc(/C=C/C(=O)c2ccc(Nc3nc(-c4ccc(OC)c(OC)c4)nc4ccccc34)cc2)cc1OC`, for which, in the series on MDCK-II, the result was Active. In addition, the IC50 in series [2] was 0.19 µM; in series [3], 14.9 µM. In addition, the “inhibition (INH)” value in [7] is “Active”; in [9] it was “Active”; in [10], “Not Active”; in series [13] it was “Active”. Moreover, the outcome in series [8] was Active. Besides, the GI50 at 72 h in series [11] came out at 132 µM; in series [12], 92.9 µM. In addition, the selectivity ratio with ABCG2 is 489.

With `COc1ccc2c3c1O[C@H]1C[C@@H](OC(=O)CCCCCCCCC(=O)O[C@H]4C=C[C@@]56CN(C)CCc7ccc(OC)c(c75)O[C@H]6C4)C=C[C@@]31CN(C)CC2`, the IC50 in series [14] was 0.8 µM.
